Measured values as given in the M2OR odorant receptor database.
Numbering of substitutions follows the chain as printed.

Tests used:
Details in all cases: stereoisomer not certain
[1] = tested on: T1, OR2A7
T1 sequence (whole entry): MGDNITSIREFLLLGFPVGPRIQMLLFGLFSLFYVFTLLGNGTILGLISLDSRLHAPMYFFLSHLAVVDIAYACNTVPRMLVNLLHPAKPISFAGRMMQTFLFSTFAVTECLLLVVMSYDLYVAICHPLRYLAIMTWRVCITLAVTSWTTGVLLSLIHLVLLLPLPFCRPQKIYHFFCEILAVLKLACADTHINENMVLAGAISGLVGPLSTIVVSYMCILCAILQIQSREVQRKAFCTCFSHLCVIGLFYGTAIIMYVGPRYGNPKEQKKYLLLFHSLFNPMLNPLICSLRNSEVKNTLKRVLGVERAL
Procedure, shortened: (§1)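 Transient luciferase assays in mammalian cell lines were common, though methods varied by source. The values come from published papers and their supplementary material, with extra details from the original authors when needed. Responsive refers to a measured signal the original authors judged statistically different from baseline, and non-responsive (inactive) to the remainder.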

[2] = biological target: T2, OR2AE1 (Homo sapiens) (UniProt Q8NHA4)
T2 sequence (whole entry): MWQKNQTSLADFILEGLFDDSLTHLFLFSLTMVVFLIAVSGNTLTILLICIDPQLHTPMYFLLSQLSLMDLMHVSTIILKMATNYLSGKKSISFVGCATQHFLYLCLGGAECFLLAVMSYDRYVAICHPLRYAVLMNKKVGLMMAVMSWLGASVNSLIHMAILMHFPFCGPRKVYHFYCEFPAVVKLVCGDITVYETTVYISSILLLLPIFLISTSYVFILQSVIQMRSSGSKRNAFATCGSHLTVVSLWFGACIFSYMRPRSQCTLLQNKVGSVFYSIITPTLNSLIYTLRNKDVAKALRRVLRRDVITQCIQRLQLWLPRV
Procedure, shortened: as §1

[3] = biological target: T3, OR2AG1 (Homo sapiens) (UniProt Q9H205)
T3 sequence (whole entry): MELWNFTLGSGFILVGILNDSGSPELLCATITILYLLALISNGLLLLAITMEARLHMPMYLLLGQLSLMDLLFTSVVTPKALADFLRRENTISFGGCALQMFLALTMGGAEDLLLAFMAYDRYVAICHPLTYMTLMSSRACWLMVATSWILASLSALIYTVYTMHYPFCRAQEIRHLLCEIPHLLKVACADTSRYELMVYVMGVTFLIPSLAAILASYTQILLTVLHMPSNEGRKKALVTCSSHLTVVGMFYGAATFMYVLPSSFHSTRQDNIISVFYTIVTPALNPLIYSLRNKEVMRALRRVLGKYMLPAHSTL
Procedure, shortened: as §1

[4] = biological target: T4, OR2AG2 (Homo sapiens) (UniProt A6NM03)
T4 sequence (whole entry): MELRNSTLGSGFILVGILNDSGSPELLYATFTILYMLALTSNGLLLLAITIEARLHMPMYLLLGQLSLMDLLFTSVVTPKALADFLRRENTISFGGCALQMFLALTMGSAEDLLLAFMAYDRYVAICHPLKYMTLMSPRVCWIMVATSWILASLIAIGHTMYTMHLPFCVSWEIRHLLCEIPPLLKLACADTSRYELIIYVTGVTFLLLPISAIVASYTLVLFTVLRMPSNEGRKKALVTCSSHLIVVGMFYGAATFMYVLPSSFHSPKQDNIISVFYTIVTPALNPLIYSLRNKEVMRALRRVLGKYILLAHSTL
Procedure, shortened: as §1

[5] = biological target: T5, OR2AK2 (Homo sapiens) (UniProt Q8NG84)
T5 sequence (whole entry): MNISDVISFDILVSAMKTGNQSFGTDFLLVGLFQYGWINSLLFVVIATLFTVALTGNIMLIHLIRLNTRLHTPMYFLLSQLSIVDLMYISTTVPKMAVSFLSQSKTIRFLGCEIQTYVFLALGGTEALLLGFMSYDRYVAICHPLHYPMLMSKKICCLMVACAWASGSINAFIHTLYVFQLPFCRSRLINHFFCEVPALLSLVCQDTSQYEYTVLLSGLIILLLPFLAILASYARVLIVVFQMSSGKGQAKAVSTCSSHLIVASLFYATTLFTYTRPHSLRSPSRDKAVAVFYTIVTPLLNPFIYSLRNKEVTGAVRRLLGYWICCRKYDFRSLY
Procedure, shortened: as §1

[6] = biological target: T6, OR2AP1 (Homo sapiens) (UniProt Q8NGE2)
T6 sequence (whole entry): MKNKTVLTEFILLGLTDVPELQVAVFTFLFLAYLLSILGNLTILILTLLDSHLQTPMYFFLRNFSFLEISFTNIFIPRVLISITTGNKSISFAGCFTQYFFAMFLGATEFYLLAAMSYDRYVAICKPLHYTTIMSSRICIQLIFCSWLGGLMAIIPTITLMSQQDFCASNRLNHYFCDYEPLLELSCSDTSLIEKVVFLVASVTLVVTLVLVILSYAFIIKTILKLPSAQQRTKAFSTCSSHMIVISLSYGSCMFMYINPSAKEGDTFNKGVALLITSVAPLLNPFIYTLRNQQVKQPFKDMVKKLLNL
Procedure, shortened: as §1

[7] = biological target: T7, OR2AT4 (Homo sapiens) (UniProt A6NND4)
T7 sequence (whole entry): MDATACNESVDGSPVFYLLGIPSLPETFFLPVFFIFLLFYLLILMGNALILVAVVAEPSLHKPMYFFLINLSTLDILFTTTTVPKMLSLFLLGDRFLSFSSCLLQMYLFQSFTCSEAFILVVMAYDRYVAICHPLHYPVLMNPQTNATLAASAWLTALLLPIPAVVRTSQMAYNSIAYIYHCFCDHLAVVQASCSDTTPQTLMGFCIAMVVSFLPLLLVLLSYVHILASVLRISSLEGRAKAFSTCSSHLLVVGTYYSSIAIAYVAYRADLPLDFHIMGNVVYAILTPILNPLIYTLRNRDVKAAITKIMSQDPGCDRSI
Procedure, shortened: as §1

[8] = biological target: T8, OR2B11 (Homo sapiens) (UniProt Q5JQS5)
T8 sequence (whole entry): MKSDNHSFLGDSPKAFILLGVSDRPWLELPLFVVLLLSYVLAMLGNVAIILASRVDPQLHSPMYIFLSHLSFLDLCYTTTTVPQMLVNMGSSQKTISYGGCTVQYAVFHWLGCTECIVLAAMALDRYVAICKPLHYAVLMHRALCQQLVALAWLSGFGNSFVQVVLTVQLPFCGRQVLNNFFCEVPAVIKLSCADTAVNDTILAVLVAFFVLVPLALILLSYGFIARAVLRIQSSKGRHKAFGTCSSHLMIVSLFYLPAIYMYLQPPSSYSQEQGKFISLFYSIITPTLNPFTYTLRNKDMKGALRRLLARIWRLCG
Procedure, shortened: as §1

[9] = biological target: T9, OR2B2 (Homo sapiens) (UniProt Q9GZK3)
T9 sequence (whole entry): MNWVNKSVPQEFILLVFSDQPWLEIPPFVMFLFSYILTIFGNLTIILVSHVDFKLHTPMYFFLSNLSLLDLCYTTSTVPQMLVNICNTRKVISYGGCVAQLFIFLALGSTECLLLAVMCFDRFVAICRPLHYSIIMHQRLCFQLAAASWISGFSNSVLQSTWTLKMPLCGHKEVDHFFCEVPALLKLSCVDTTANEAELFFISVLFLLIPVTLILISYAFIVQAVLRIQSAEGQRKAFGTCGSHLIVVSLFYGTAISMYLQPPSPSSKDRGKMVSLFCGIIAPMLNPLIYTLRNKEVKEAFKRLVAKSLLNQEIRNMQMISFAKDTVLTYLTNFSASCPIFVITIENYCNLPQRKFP
Procedure, shortened: as §1

[10] = biological target: T10, OR2B3 (Homo sapiens) (UniProt O76000)
T10 sequence (whole entry): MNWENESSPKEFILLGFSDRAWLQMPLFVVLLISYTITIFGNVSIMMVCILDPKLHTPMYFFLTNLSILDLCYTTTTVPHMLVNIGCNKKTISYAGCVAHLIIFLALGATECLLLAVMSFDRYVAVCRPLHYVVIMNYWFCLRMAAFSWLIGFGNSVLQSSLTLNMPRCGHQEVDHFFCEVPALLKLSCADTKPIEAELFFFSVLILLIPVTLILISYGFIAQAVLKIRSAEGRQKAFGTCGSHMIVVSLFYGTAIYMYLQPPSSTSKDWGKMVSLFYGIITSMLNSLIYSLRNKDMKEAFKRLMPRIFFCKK
Procedure, shortened: as §1

[11] = biological target: T11, OR2B6 (Homo sapiens) (UniProt P58173)
T11 sequence (whole entry): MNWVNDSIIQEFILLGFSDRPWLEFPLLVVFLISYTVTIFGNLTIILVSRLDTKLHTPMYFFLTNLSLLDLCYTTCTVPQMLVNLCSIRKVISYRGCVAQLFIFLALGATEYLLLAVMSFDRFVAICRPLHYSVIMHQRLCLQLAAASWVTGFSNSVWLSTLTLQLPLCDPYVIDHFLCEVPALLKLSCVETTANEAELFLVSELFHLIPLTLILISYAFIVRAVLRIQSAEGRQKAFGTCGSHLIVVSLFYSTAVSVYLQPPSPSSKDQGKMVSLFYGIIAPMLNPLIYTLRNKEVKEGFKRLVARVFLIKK
Procedure, shortened: as §1

[12] = tested on: T12, OR2BB
T12 sequence (whole entry): T8 sequence (whole entry) with V198M, G223D
Procedure, shortened: as §1

[13] = tested on: T13, OR2BB; remark: listed apart in the source
T13 sequence (whole entry): T8 sequence (whole entry) with V198M
Procedure, shortened: as §1

[14] = biological target: T14, OR2C1 (Homo sapiens) (UniProt O95371)
T14 sequence (whole entry): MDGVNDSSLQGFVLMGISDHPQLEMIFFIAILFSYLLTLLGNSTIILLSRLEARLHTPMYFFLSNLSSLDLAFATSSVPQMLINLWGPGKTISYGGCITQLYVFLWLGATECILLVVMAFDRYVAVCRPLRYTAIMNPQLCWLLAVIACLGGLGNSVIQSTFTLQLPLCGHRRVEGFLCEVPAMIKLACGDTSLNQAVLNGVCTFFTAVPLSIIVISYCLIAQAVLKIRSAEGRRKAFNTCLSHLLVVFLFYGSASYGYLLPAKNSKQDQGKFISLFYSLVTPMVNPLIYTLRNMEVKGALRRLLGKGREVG
Procedure, shortened: as §1

[15] = tested on: T15, OR2C1
T15 sequence (whole entry): T14 sequence (whole entry) with C149W
Procedure, shortened: as §1

[16] = tested on: T16, OR2BB; remark: listed apart in the source
T16 sequence (whole entry): T8 sequence (whole entry) with V198M, T293I, D300G
Procedure, shortened: as §1

[17] = tested on: OR2BB; remark: listed apart in the source
Procedure, shortened: as §1
Target sequence in this assay (as listed by the source): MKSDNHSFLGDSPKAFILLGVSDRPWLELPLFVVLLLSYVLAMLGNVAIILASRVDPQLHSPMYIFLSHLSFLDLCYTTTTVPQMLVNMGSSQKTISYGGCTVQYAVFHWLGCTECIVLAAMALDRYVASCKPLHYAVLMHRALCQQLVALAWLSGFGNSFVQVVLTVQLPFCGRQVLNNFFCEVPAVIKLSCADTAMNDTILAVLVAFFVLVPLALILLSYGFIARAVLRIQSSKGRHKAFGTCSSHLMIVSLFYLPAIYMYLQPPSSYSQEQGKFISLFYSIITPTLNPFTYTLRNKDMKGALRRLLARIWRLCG

[18] = tested on: OR2C1; remark: listed apart in the source
Procedure, shortened: as §1
Target sequence in this assay (as listed by the source): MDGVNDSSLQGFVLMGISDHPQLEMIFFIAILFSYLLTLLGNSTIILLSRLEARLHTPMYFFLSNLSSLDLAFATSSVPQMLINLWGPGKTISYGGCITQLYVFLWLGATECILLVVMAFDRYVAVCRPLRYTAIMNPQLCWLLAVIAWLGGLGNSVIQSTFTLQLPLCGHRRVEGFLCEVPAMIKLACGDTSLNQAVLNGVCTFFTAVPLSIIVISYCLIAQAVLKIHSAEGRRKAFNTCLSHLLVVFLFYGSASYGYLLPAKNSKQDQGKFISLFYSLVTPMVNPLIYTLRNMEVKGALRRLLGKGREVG

[19] = tested on: OR2C1; remark: listed apart in the source
Procedure, shortened: as §1
Target sequence in this assay (as listed by the source): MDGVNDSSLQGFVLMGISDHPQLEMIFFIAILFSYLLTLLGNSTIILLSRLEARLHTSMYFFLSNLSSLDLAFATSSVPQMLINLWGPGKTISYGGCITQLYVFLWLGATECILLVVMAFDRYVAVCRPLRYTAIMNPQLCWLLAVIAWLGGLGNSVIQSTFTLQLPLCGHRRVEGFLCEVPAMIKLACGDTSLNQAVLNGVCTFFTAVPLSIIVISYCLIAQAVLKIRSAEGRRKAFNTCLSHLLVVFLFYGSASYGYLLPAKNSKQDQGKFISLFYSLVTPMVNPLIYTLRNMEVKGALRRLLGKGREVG

Measured: odorant receptor agonist call;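 also: active if original authors judged signal statistically different from baseline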

Cc1cnc(C)c(C)n1
not listed: [16] | [17] | [18] | [19]
inactive: all other assays above

CCCCC1CCC(=O)O1 (stereo not given)
inactive: [10]

O=c1ccc2ccccc2o1
active: [8] | [16] | [13]
inactive: [12] | [17] | [14]

CCC1OC(C)=C(O)C1=O (stereo not given)
not listed: [16] | [17] | [18] | [19]
inactive: all other assays above

CCCCCOC(=O)CCC
inactive: [3]

CC1=C(O)C(=O)OC1C (stereo not given)
not listed: [16] | [17] | [18] | [19]
inactive: all other assays above

CC(C)(C)C1CCCCC1OCCCCO (stereo not given)
inactive: [10]

CC1=C(O)C(=O)C(C)O1 (stereo not given)
not listed: [16] | [17] | [18] | [19]
inactive: all other assays above

COC1CC2CC1C1CC(C=O)CC21 (stereo not given)
inactive: [10]

C=CC(C)(CCC=C(C)C)OC(C)=O (stereo not given)
inactive: [10]

CCCCCCCCS
active: [18] | [15] | [19]

O=C([O-])C[SH2+]
active: [15]
